Reference: publication PMC6263297 (Drug Design, Development and Therapy, 2018)
Like-named read-outs stand apart in the source and are kept apart here.

What was measured:
patients with asthma = details: oral 0.10, 0.25, and 0.50 mg once daily; cited from earlier work
[1] = type: in vivo, human (healthy Chinese volunteers); details: single doses over the range 0.25–0.50 mg
PDE4 enzyme = details: in vitro; cited from earlier work
[2] = cited from earlier work
[3] = cited from earlier work; remark: listed apart in the source
[4] = Safety assessment: treatment-related adverse events; type: in vivo, human (healthy Chinese volunteers)
Method in brief: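 The same 12 volunteers received three single-dose periods (0.25, 0.375, 0.5 mg orally after >10 h fast, 10-day washouts), then 0.375 mg once daily for 11 days. Adverse events were collected by interview and monitoring and graded for relation to treatment (probably/possibly). Vital signs, physical examination, clinical laboratory tests and ECG were done at screening and at study completion.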

[5] = test system: acute exacerbations of COPD; details: treated over 4 weeks; cited from earlier work
[6] = after receiving 0.5 mg roflumilast
[7] = single and multiple oral doses, all subjects
[8] = single- and multiple-dose studies together

O=C(Nc1c(Cl)cncc1Cl)c1ccc(OC(F)F)c(OCC2CC2)c1 [Roflumilast]
effect on forced expiratory volume in 1 second (patients with asthma): statistically significant effects with dose-related increases from baseline
mean t1/2 over the three single-dose groups [1]: ~ 20 hours
potency upon inhibition of the PDE4 enzyme relative to roflumilast N-oxide (PDE4 enzyme): three times more potent
effective half-life (t1/2) ([2]; after dosing of 0.5 mg roflumilast): 8 to 31 h
effect of food intake on Cmax (decrease) ([2]; food intake): ~ 40%
effect of food intake on Tmax (delay) ([2]; food intake): 1 h
effect of food intake on the total inhibitory activity of PDE4 ([2]; food intake): does not affect
number of AEs reported ([3]; 15 subjects after receiving 0.5 mg roflumilast): 59
Abdominal discomfort, share of subjects [3, 6]: 20%
Headache, share of subjects [3, 6]: 46.7%
Nausea, share of subjects [3, 6]: 20%
subjects who exited the study because of AEs ([3]; of 19 subjects, erectile dysfunction, visual flicker, blurred vision): 2 subjects
number of TRAEs reported ([4]; 0.25 mg single dose): Seven
number of TRAEs reported ([4]; 0.375 mg multiple doses): 25
serious adverse events ([4]; across the trial): no serious adverse events
overall safety and tolerability ([4]; healthy Chinese volunteers, single doses 0.25–0.5 mg and multiple doses 0.375 mg): safe and well-tolerated
Any adverse event: number of subjects (%) reporting TRAEs ([4]; multiple doses 0.375 mg (n=12)): 12 subjects (%)
number of TRAEs of moderate degree ([4]; presenting as acute gastroenteritis): one
number of TRAEs of severe degree ([4]; presenting as diarrhea): one
Diarrhea, share of subjects [4, 7]: 30.8%
Dizziness, share of subjects [4, 7]: 53.8%
Elevated creatine kinase level, share of subjects [4, 7]: 15.4%
Elevated total bilirubin level, share of subjects [4, 7]: 15.4%
Headache, share of subjects [4, 7]: 23.1%
Nausea, share of subjects [4, 7]: 53.8%
Upper respiratory tract infection, share of subjects [4, 7]: 23.1%
number of TRAEs of mild degree [4, 8]: Forty-six
total number of treatment-related adverse events [4, 8]: 48
percentage of sputum neutrophils [5]: statistically significant greater reduction
sputum myeloperoxidase concentration [5]: statistically significant greater reduction
